# Experimental data collected from several papers.
# Protocols differ between the studies behind these lines.
Structure (SMILES),cell line,assay,conditions,IC50
CCNCCCn1c2c(c3cc(OC)c(OC)cc3c1=O)C(=O)c1cc3c(nc1-2)OCO3,Raji,"cell growth or viability, MTS",72 h,0.125 µM
CCCOc1nc(-c2cccc(O)c2)cc(-c2cc3ccccc3nc2N2CCOCC2)c1C#N,NFS-60,"cell growth or viability, MTT",72 h,0.151 µM
NCCC(=O)NCc1ccccc1,DH82,"NO release, inhibitor, Griess","24 h, LPS-stimulated",158 µM
C=CC(=O)N1CCN(c2nc(=O)n(-c3c(C)ccnc3C(C)C)c3nc(-c4c(O)cccc4F)c(F)cc23)[C@@H](C)C1,PC-9,"cell growth or viability, ATP luminescence",,> 10 µM
Cn1nnc2c(C(N)=O)ncn2c1=O,U-87 MG,"cell growth or viability, trypan blue",72 h,50 µM
CCOc1nc(-c2cccc(O)c2)cc(-c2cc3cc(Cl)ccc3nc2N2CCOCC2)c1C#N,NFS-60,"cell growth or viability, MTT",72 h,0.113 µM
Cc1nc2cccc(N)c2c(=O)n1C1CCC(=O)NC1=O (stereo not shown),NCI-H929,"cell growth or viability, CCK-8",96 h,< 0.33 µM
Nc1n[nH]c2nc(-c3cccc(O)c3)cc(-c3cc4cc(Cl)ccc4nc3N3CCOCC3)c12,NFS-60,"cell growth or viability, MTT",72 h,0.16 µM
CC1(C)CCC(CN2CCN(c3ccc(C(=O)NS(=O)(=O)c4ccc(NCC5CCOCC5)c([N+](=O)[O-])c4)c(Oc4cnc5[nH]ccc5c4)c3)CC2)=C(c2ccc(Cl)cc2)C1,DOHH-2,"cell growth or viability, ATP luminescence",48 h,0.077 µM
O=C(CCNNC(=O)c1ccncc1)NCc1ccccc1,DH82,"PGE2 release, inhibitor, ELISA","24 h, LPS-stimulated",> 200 µM
C=C(F)C(=O)N1CCN(c2nc(OC[C@@H]3CCCN3C)nc3c2CCN(c2cccc4cccc(Cl)c24)C3)C[C@@H]1CC#N,AGS,"cell growth or viability, ATP luminescence",3D culture,> 1 µM
COc1ccc(-c2cc(-c3cc(OC)ccc3OC)c3c(=O)[nH]c(=O)[nH]c3n2)cc1,HCT-116,"cell growth or viability, MTT",48 h,11.8 µM
COCCC(=O)NCc1ccccc1,DH82,"NO release, inhibitor, Griess","24 h, LPS-stimulated",171 µM
COc1ccc(-c2cc(-c3cccc(Br)c3)c3c(=O)n(C)c(=O)n(C)c3n2)cc1,HCT-116,"cell growth or viability, MTT",48 h,7.88 µM
COc1cc2c(cc1OC)-c1cc3ccc(OC)c(OCCN)c3c[n+]1CC2,PC-9,"cell growth or viability, MTT",72 h,> 80 µM
NC(=O)c1ccncc1,DH82,"PGE2 release, inhibitor, ELISA","24 h, LPS-stimulated",> 200 µM
CCCOc1nc(-c2cccc(O)c2)cc(-c2cc3cc(Cl)ccc3nc2N2CCOCC2)c1C#N,NFS-60,"cell growth or viability, MTT",72 h,0.244 µM
O=C(CCO)NCc1ccccc1,DH82,"NO release, inhibitor, Griess","24 h, LPS-stimulated",57.5 µM
COc1cc2c3c(n(CCCn4ccnc4)c(=O)c2cc1OC)-c1nc2c(cc1C3=O)OCO2,Raji,"cell growth or viability, MTS",72 h,0.204 µM
